Experimental data collected from several papers.
Protocols differ between the studies behind these lines.
Target: Platelet-derived growth factor receptor beta (PDGFRB, Homo sapiens, UniProt P09619)

| SMILES | test | setting | measurement | value |
| --- | --- | --- | --- | --- |
| CS(=O)(=O)Nc1cccc(-c2csc(NC(=O)CSc3nc4nccnc4c(=O)n3CCc3ccccc3)n2)c1 | enzyme activity, inhibitor | 10 µM | inhibition | 7% |
| Cc1[nH]c(/C=C2\C(=O)Nc3ccc(F)cc32)c(C)c1C(=O)N[C@H]1CCN(C(=O)N(C)C)C1 | enzyme activity, inhibitor | 1 µM | remaining activity | 18% |
| CS(=O)(=O)N1CCCC(NC(=O)[C@H](CCC2CCCCC2)NC(=O)c2ccc(CNc3ncnc4c3nnn4-c3ccccc3)cc2)C1 (some centres unmarked) | cell-free assay, competition with immobilised ligand | 0.1 µM | remaining binding | 86% |
| Cc1ccc(Nc2nccc(N(C)c3ccc4c(C)n(C)nc4c3)n2)cc1S(N)(=O)=O | enzyme activity, inhibitor | 10 µM | inhibition | 97% |
| CC(C)c1ccc(NC(=O)c2cccs2)c(-c2nc3ccccc3[nH]c2=O)c1 | enzyme activity, inhibitor | 1 µM | activity vs control | 105% |
| O=C(NCCCC1CCCCC1)c1ccc(CNC(=O)c2cnn(-c3ccccc3)c2C(F)(F)F)cc1 | cell-free assay, competition with immobilised ligand | 0.1 µM | remaining binding | 100% |
| COc1cc(Cl)c(C(=O)N[C@@H](CN[C@H]2CC[C@@H](N)CC2)Cc2ccc(C#N)cc2)cc1-c1ccc(CN[C@H](C)c2ccc(C)cc2)o1 | enzyme activity, inhibitor | 1 µM | remaining activity | 95% |
| Cc1ccc(C(=O)Nc2ccc(CN3CCN(C)CC3)c(C(F)(F)F)c2)cc1C#Cc1cnc2cccnn12 | enzyme activity, inhibitor | 23.5 nM | remaining activity | 1.6% |
| CC(C)(O)c1cncc(-c2nc3ccc(F)cc3n2C2CC2)c1 | cell-free assay, competition with immobilised ligand | 1 µM | remaining binding | 100% |
| O=C1Nc2ccc(Cl)cc2C1=Cc1cc(Cl)c(O)c(Cl)c1 | cell-free assay | 0.5 µM | remaining signal | 76.9% |
| O=c1nc(-c2ccccn2)sc2ccccc12 | cell-free assay, competition with immobilised ligand | 1 µM | remaining binding | 83% |
| COc1cc2ncnc(Nc3ccc(Oc4ccccc4)c(C)c3C)c2cc1OC | enzyme activity, inhibitor | 1 µM | inhibition | 6% |
| O=C(Nc1cnn(-c2csc(C(=O)NC3COC3)c2)c1)Nc1ccccc1Cl | enzyme activity, inhibitor | 5 µM | remaining activity | 107% |
| O=C(Nc1ccc(Oc2ccc(F)cc2)cc1)N1CCc2ncccc2[C@H]1c1ccc(F)cc1 | cell-free assay, competition with immobilised ligand | 1 µM | remaining binding | 100% |
| O=c1cc(-c2cccc3c2Sc2ccccc2S3)oc(N2CCOCC2)c1 | enzyme activity, inhibitor | 0.5 µM | remaining activity | 102% |
| COc1cccc(CNC(=O)c2nc3scc(COCc4ccc(C(=O)O)cc4)c3c(=O)[nH]2)c1 | cell-free assay, competition with immobilised ligand | 1 µM | remaining binding | 99% |
| O=C1c2ccccc2-c2n[nH]c3cccc1c23 | enzyme activity, inhibitor | 0.5 µM | activity vs control | 85.1% |
| O=C(Nc1cccnn1)N1CC(C/C=C/c2cncc(Oc3ccc(C(F)(F)F)cn3)n2)C1 | cell-free assay, competition with immobilised ligand | 1 µM | remaining binding | 81% |
| Cc1cc(NC(=O)c2cccc3cc(-c4cccc5[nH]nc(N)c45)ccc23)ccc1F | enzyme activity, inhibitor | 0.1 µM | activity vs control | 101% |
| CN(C)c1ccc(C=C2C(=O)Nc3ccccc32)cc1 | enzyme activity, inhibitor | 0.5 µM | remaining activity | 85.8% |
| Fc1cccc(-n2cnc3c(NCc4nc5c(F)c(F)ccc5[nH]4)nc(N4CCOCC4)nc32)c1 | binding, competition with immobilised ligand | 10 µM | binding vs control | 91% |
| CCCOc1ccc([C@H]2[C@H](C(=O)O)[C@@H](c3ccc4c(c3)OCO4)CN2CC(=O)Nc2c(CC)cccc2CC)cc1 | cell-free assay, competition with immobilised ligand | 1 µM | remaining binding | 100% |
| Cc1cnc(NC2CCOCC2)nc1-n1cnc(C(=O)NC(CN)c2cc(F)cc(Cl)c2)c1 (centres unmarked) | enzyme activity, inhibitor, radiometric | 1 µM | remaining activity | 92% |
| O=C1NC(=O)c2cc(Nc3ccc(F)cc3)c(Nc3ccc(F)cc3)cc21 | cell-free assay | 0.5 µM | remaining signal | 93.9% |
| CC(C)(O)[C@H]1CC[C@H](Nc2ccc3ncc(-c4cccc(C(F)(F)F)c4)n3n2)CC1 | enzyme activity, inhibitor | 1 µM | remaining activity | 81% |
| O=c1c2ccccc2[nH]c(=S)n1CCN1CCC(=C(c2ccc(F)cc2)c2ccc(F)cc2)CC1 | enzyme activity, inhibitor | 0.5 µM | remaining activity | 112% |
| CC/C(=N\NC(=O)NCc1cccc(O)c1)c1ccc(O)c(C)c1O | enzyme activity, inhibitor | 0.1 µM | inhibition | 4.5% |
| COc1cc2nccc(Oc3ccc(NC(=O)c4c5n(n(-c6ccc(F)cc6)c4=O)CCCC5)cc3)c2cc1OC | enzyme activity, inhibitor | 0.1 µM | inhibition | 6% |
| CCN(CC)CCNC(=O)c1c(C)[nH]c(/C=C2\C(=O)Nc3ccc(Cl)cc32)c1C | enzyme activity, inhibitor | 0.5 µM | remaining activity | 9.28% |
